Bioassay records from PubChem BioAssay.
A selection: hits, their analogues and other compounds. The true share with any hit is near 3.6%.
PfHsp90 set2 – reduces growth (ATP signal) of yeast expressing P. falciparum Hsp90. 310,000 compounds, 0.32% hits. inhibition, % at 9.4 µM. S. cerevisiae expressing PfHsp90, BacTiter-Glo ATP, 48 h; yeast lacking PDR1 and PDR3 efflux regulators. AID 504621;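 active = every replicate shows inhibition above about 80%, whatever the replicate mean, limit read from the data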
T cruzi repl – T. cruzi replication inhibition | T. cruzi beta-gal in NIH3T3, luminescence, 90 h | inhibition, % (test concentration not listed) | 300,000 compounds, 1.4% hits | AID 1885;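 active = mean inhibition across valid replicates above about 55%, limit read from the data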;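 also: signal also drops with host cell toxicity which is not excluded here; higher percent means less beta-gal luminescence so fewer parasites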
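Test system: β-gal T. cruzi (Tulahuen C4) inside NIH/3T3 cells / Quantity: 5,000 cells/well / Measured by: luminescence from GalScreen with 0.05% NP40, read after 60 min / Medium: DMEM plus 2% FBS / Measure: parasite load inhibition, % / Reagent: Tulahuen C4 trypomastigotes, 5000/well / Schedule: co-culture of at least 90 h after 3 h attachment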
HIF act – HIF pathway transcriptional activation; U2OS HRE-luciferase reporter, luminescence; normalized: DMSO 0%, desferrioxamine 100%; activation, % at 7.5 µM (by protocol); 300,000 compounds, 0.32% hits;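 active = mean activation of at least 10% of the iron chelator positive control signal, with at least half of replicates also reaching 10%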
CSC inhib – cancer stem cell inhibition. cancer stem cell-like cells viability, luminescence. inhibition, % at 7.5 µM. 300,000 compounds, 1.1% hits; in the data active = inhibition above about 75%; tested in HMLE shEcad cells
Beta cell apopt – blocks beta cell apoptosis | 300,000 compounds, 0.8% hits | protection from apoptosis, % (no concentration beside the values) | INS-1E cytokine-induced death, ATP luminescence, 48 h; percent of positive-control rescue, neutral wells zero;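 active = Every replicate reaches about 75%, or at least half do and their mean reaches it too, limit read from the data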;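 also: higher means more ATP so stronger rescue from cytokine killing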
SKKanGAS inh – SKKanGAS growth inhibition; S. pyogenes SKKanGAS, kanamycin growth, BacTiter-Glo, 6 h; inhibition, % at 7.5 µM; 300,000 compounds, 1.3% hits;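 active = mean replicate score, as percent of positive control median, at least 50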;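 also: strain carries kanamycin resistance gene driven by streptokinase promoter and grows in 40 µg/ml kanamycin; loss of luminescence reflects streptokinase promoter inhibition or plain growth inhibition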
Of the large screens only hits and unclear results are named; the others gave an inactive call.

COc1ccc(C(=O)C2CCCN(Cc3sc(N4CCCC4)nc3Cl)C2)c(OC)c1 (centres undefined)	T cruzi repl 63.1
O=C(/C=C/c1cccc(C(F)(F)F)c1)Nc1cccc(C(F)(F)F)c1	PfHsp90 set2 105.2, SKKanGAS inh 88.1
CCc1cccc(CC)c1NC(=O)CN1C2CCCC1CC(NC(=O)Nc1cccc(OC)c1)C2 (centres undefined)	none (no result: PfHsp90 set2)
CNC(=O)C(=O)Nc1nc(C23CC4CC(CC(C4)C2)C3)cs1	none
O=C(NCc1ccco1)c1ccc2c(c1)N(Cc1ccc(Cl)cc1)CCS2	none
Cc1ccc(S(=O)(=O)NCCC(=O)NCC(c2cccs2)N(C)C)cc1 (centres undefined)	none (no result: T cruzi repl, HIF act, CSC inhib, SKKanGAS inh)
Cc1nnc(NC(=O)c2ccc(S(=O)(=O)N(C)Cc3ccccc3)cc2)o1	SKKanGAS inh inconclusive
Cc1noc(C)c1NC(=O)Nc1cccc2c1O[C@@H](CN(C)Cc1ccc3c(c1)OCO3)[C@@H](C)CN([C@H](C)CO)C2=O	none (no result: T cruzi repl, HIF act, SKKanGAS inh)
Cc1ccc(S(=O)(=O)N2CCN(C(=O)c3ccc(N4CCC(C)CC4)c([N+](=O)[O-])c3)CC2)cc1	none (no result: T cruzi repl, HIF act, CSC inhib, Beta cell apopt, SKKanGAS inh)
COc1ccc(-c2ccc3c(c2)S(=O)(=O)c2cccc(C(=O)N4CCN(C5CCCCC5)CC4)c2C3=O)cc1OC	none (no result: T cruzi repl, HIF act, CSC inhib, SKKanGAS inh)
COC(=O)c1ccc(Cn2cnc3c(Cl)ncnc32)cc1	none (no result: T cruzi repl, HIF act, CSC inhib, Beta cell apopt, SKKanGAS inh)
COc1cc2c(cc1OC)CN(c1nc(-c3cccnc3)nc3ccccc13)CC2	T cruzi repl 55.2
Cc1ccc(/C=C2\SC(=S)N(C3CCS(=O)(=O)C3)C2=O)o1 (centres undefined)	none
COc1cc(/C=C2\CCC/C(=C\c3ccc(O)c(OC)c3)C2=O)ccc1O	CSC inhib 100, SKKanGAS inh 65
Cc1cccc(NC(=O)C2CCCN(C(=O)Nc3ccc(F)cc3)C2)c1 (centres undefined)	none (no result: CSC inhib)
COc1ccccc1C(=O)COC(=O)Cc1ccccc1F	none (no result: T cruzi repl, HIF act, SKKanGAS inh)
c1ccc(CCn2nnnc2C(c2cccnc2)N2CCN(c3nc4ccccc4s3)CC2)cc1 (centres undefined)	T cruzi repl 60 (no result: HIF act)
COc1ccc(NC(=O)C2CCCN2S(=O)(=O)c2cccc3cccnc23)c(OC)c1 (centres undefined)	PfHsp90 set2 102 (no result: HIF act)
N#Cc1c(-c2ccccc2)nc(SCc2cccc(Cl)c2)[nH]c1=O	CSC inhib 107, SKKanGAS inh inconclusive
CC(=O)Nc1ccc(N(C(=O)Cc2cccs2)C(C(=O)NC2CCCC2)c2ccncc2)cc1 (centres undefined)	none
O=[N+]([O-])c1c(NCCCO)cc(Sc2ccc(Cl)cc2)c2nonc12	CSC inhib 88
Cc1ccc(C(=O)Nc2nnc(S(=O)(=O)N3CCN(c4ccc(F)cc4)CC3)s2)cc1	SKKanGAS inh 54.2
CC(C)Cc1ccc(C(=O)Nc2ccc(Cc3ccncc3)cc2)o1	none (no result: CSC inhib, Beta cell apopt)
CCOc1ccc(CN2CCN(CC3=Cc4cccc(OC)c4OC3)CC2CCO)cc1 (centres undefined)	T cruzi repl 56
Cc1nn(CC(=O)OCC(=O)NCCc2ccc(F)cc2)c(C)c1[N+](=O)[O-]	none (no result: T cruzi repl, HIF act, SKKanGAS inh)
C=CC(n1cncn1)C(O)(c1ccccc1)c1ccccc1 (centres undefined)	PfHsp90 set2 104.8
O=C(NNC(=O)c1ccc([N+](=O)[O-])o1)c1ccccc1	T cruzi repl 58.2
Cc1ccc(C(=O)N/N=C/c2c(O)ccc3ccccc23)cn1	T cruzi repl 66.9, HIF act 37.5, CSC inhib 80.7, SKKanGAS inh 60.1 (no result: Beta cell apopt)
CC(=O)N1CCc2c(sc(NC(=O)CS(=O)(=O)c3ccc(F)cc3)c2C(N)=O)C1	none (no result: PfHsp90 set2)
S=c1[nH]nc(-c2ccccc2)n1/N=C/c1cccc(Br)c1	none
O=C(CCCc1nc(-c2ccc(Cl)cc2)no1)NC1CCCC1	Beta cell apopt 107
Cc1ccc(Cn2c(O)c(N=NC(=S)Nc3ccccc3F)c3ccccc32)cc1	T cruzi repl 66, SKKanGAS inh 61
CCN(CC(=O)NCc1ccc(Cl)cc1)C(=O)c1sccc1C	none (no result: T cruzi repl, HIF act, SKKanGAS inh)
Cn1c(SCC(=O)NC2CCCCC2)nnc1-c1cccnc1	none (no result: CSC inhib)
N/C(=N\S(=O)(=O)c1cccs1)c1ccccc1	none
CSc1ccc(CCNC(=O)c2cc(-c3ccccc3)c(N3CCOCC3)s2)cc1	none
CCNC(=S)N1CCCC(c2nc3ccc(C)cc3[nH]2)C1 (centres undefined)	none
CCOc1cc(CNc2cccc3ccccc23)cc(Br)c1OCC(=O)NC(C)(C)C	T cruzi repl 55
COc1cccc(CNC(=O)c2ccc(C)c(NC3=NC4CS(=O)(=O)CC4S3)c2)c1 (centres undefined)	none (no result: CSC inhib)
CCCS(=O)(=O)Nc1ccc(Nc2c3ccccc3nc3ccccc23)c(OC)c1	none (no result: T cruzi repl, HIF act, CSC inhib, Beta cell apopt, SKKanGAS inh)
COC(=O)c1cc(S(=O)(=O)NCc2cccs2)c[nH]1	none
O=C(Nc1cccc2cccnc12)c1ccc(Cl)cc1	none (no result: CSC inhib, Beta cell apopt)
O=[N+]([O-])c1ccc(CSc2ccc(S(=O)(=O)N3CCOCC3)cn2)cc1	none (no result: T cruzi repl, HIF act, CSC inhib, Beta cell apopt, SKKanGAS inh)
CN(C(=O)c1cccc(NC(=O)Cc2cccc([N+](=O)[O-])c2)c1)C1CCCC1	none (no result: T cruzi repl, HIF act, CSC inhib, SKKanGAS inh)
Cc1cc(C)cc(N2C(=O)C=CC2=O)c1	PfHsp90 set2 108.5 (no result: T cruzi repl, HIF act, CSC inhib, Beta cell apopt, SKKanGAS inh)
O=C(c1cc(F)c(F)cc1Cl)N1CCCc2ccccc21	none
O=S(=O)(c1cccs1)N1CCN(CC(O)COc2cc(Cl)ccc2Cl)CC1 (centres undefined)	Beta cell apopt 83.2 (no result: T cruzi repl, HIF act, SKKanGAS inh)
Clc1ccc(-c2n[nH]c3c2CCC3)c(Cl)c1	SKKanGAS inh 95.7
O=[N+]([O-])c1c(NCc2ccccc2)cc(N2CCc3ccccc3C2)c2nonc12	none
CCOC(=O)c1c(C)oc2c1C(=O)c1ccccc1C2=O	CSC inhib 85.1, Beta cell apopt 84.2 (no result: SKKanGAS inh)
CN(CCOc1ccccc1)CC(=O)Nc1ccc(Cl)c(S(=O)(=O)N(C)C)c1	T cruzi repl 66.6
Cc1ccc(OC(=O)c2sc3ncn(C)c(=O)c3c2C)cc1	SKKanGAS inh 78
COc1ccc(OCCN(C)C(=O)c2cccc(S(=O)(=O)N(C)c3ccccc3)c2)cc1	none (no result: T cruzi repl, HIF act, SKKanGAS inh)
O=C(/C(=C/c1ccccc1)n1cncn1)c1ccc(Cl)cc1Cl	none
N#CCCN(C(=O)COC(=O)C1CCN(S(=O)(=O)c2ccc3c(c2)OCCO3)CC1)c1ccccc1	none
CC1=C(CC(=O)c2ccccc2)C(=O)c2ccccc2C1=O	Beta cell apopt 98 (no result: PfHsp90 set2)
CC1(C)CN2C(=O)c3ccccc3C2(C)S1 (centres undefined)	none
COc1ccc2[nH]c(=O)c(CN(Cc3ccco3)C(c3nnnn3Cc3ccccc3)C(C)C)cc2c1 (centres undefined)	T cruzi repl 76
Cc1ccc(C2=NN(C(=O)c3cccs3)C(c3ccccc3O)C2)cc1 (centres undefined)	T cruzi repl 64
O=C(OC(c1ccccc1)c1nccc2ccccc12)c1cc([N+](=O)[O-])cc([N+](=O)[O-])c1 (centres undefined)	T cruzi repl 58
COc1ccc(C2C(Oc3ccccc3)C(=O)N2c2cc(C)ccc2C)cc1OC (centres undefined)	T cruzi repl 60
